Bioassay records deposited in PubChem by Johns Hopkins Ion Channel Center.
This is a sample that favours compounds with a hit; in the whole collection about 2.3% have one here.
TRPC4 block: TRPC4 (mouse) channel inhibition; Q9QUQ5; AID 2247; HEK293 TRPC4beta/mu-opioid, DAMGO-evoked Fluo4 calcium flux; stronger effect = lower value; actives 0.39% (n = 300,000); B-score at 10 µM;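 active = B-score over 3 SD under the library average, no early fluorescence shift, positive overall ratio signal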
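Signal: kinetic Fluo4 fluorescence imaging of calcium influx. Material: stable TRPC4beta/mu-opioid receptor HEK293 cells. Probe or stimulus: DAMGO in two steps, submaximal then maximal.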
TRPC4 PAM: allosteric potentiators of mouse TRPC4 channel | Q9QUQ5 | HEK293 TRPC4beta/mu-opioid, DAMGO EC20, Fluo-4 Ca2+ flux; stronger effect = higher value | B-score at 10 µM | actives 0.42% (n = 310,000) | AID 2227;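 active = B-score of calcium response area above 5 SD of library B-scores, with initial fluorescence ratio within 5 SD of library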;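 also: B-score of integrated fluorescence ratio over time as area under calcium response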
TRPC6 act: activators of mouse TRPC6 channel; HEK293-TRPC6 membrane potential dye fluorescence; stronger effect = higher value; Q61143; B-score at 10 µM; actives 0.13% (n = 310,000); AID 2550;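 active = B-score of the integrated fluorescence ratio above library mean plus 3 SD, and starting fluorescence ratio within library mean plus 5 SD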;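 also: higher score means more depolarization so channel activation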
Target sequence (Q61143 whole entry, looked up): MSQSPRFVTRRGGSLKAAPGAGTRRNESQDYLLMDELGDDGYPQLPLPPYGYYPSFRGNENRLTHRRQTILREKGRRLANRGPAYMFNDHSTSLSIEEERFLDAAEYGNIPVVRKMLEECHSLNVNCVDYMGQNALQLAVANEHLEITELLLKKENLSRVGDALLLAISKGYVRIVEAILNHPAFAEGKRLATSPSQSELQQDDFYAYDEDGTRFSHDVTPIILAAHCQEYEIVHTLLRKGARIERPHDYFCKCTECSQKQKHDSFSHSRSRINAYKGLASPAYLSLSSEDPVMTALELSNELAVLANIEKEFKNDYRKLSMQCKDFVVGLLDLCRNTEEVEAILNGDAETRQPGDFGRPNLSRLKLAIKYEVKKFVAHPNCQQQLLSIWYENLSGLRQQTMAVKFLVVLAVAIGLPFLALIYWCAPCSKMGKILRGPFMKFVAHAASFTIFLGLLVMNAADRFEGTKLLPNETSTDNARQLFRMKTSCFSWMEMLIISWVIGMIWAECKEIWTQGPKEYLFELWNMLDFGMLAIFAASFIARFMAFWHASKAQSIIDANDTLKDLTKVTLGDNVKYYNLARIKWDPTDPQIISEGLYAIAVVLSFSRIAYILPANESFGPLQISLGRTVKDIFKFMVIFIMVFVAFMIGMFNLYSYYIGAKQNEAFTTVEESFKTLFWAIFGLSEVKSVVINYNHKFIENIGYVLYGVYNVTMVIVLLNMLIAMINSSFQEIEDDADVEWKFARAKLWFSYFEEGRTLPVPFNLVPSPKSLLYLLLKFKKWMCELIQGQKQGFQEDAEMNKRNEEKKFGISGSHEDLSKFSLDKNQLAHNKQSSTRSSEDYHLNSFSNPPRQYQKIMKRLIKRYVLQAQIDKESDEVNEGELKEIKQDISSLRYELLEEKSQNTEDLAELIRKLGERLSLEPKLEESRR
TRPC6 inhibitor: mouse TRPC6 channel inhibition. Q61143. HEK293-TRPC6, membrane potential dye, ACh-evoked depolarization; stronger effect = lower value. B-score at 10 µM. actives 1.1% (n = 310,000). AID 2553;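 active = B-score under library mean minus 3 SD, initial fluorescence not abnormally high, positive integrated signal ratio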;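 also: B-score derived from integrated fluorescence ratio over the kinetic read; more negative B-score means stronger inhibition of depolarization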
TRPC4 agonist: TRPC4 (mouse) channel activation | B-score at 10 µM | HEK293 TRPC4beta/mu-opioid, Fluo4 calcium fluorescence; stronger effect = higher value | Q9QUQ5 | actives 0.49% (n = 310,000);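 active = B-score above 5 SD of library B-scores, and initial fluorescence ratio not above library mean plus 5 SD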;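 also: positive B-score marks a calcium rise read as TRPC4 activation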
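Assay system: HEK293 cells stably co-expressing mouse TRPC4beta and mu-opioid receptor / Timing: Fluo4 dye loading 45 min at room temperature, 110 s recording / Signal: Fluo4 calcium-sensitive dye fluorescence, kinetic, 1 Hz baseline / Read-out: integrated baseline-normalised fluorescence ratio, converted to per-well B score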
TRPC4 sel inh 2: second check of whether TRPC6 inhibitors also affect mouse TRPC4 | AID 2776 | shares compounds with TRPC6 inhibitor | HEK293 TRPC4/MOR, membrane potential dye fluorescence; channel activated by saturating DAMGO dose | inhibition, % at 10 µM | actives 42% (n = 920);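 active = compounds whose fluorescence signal differed from control wells by over 3 SD, either direction, in both duplicate plates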
TRPC4 spec: tests whether TRPC6 inhibitors also affect mouse TRPC4. activity change, negative = inhibition, % at 10 µM. shares compounds with TRPC6 inhibitor. actives 61% (n = 920). HEK293 TRPC4/mu-opioid, membrane potential fluorescence. AID 2777;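 active = rise or fall in signal beyond 3 SD of buffer-only wells in both replicate plates, either sign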;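 also: integrated kinetic ratio of fluorescence range over baseline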
HEK293 MPD ctr 2-1: second counter-screen for TRPC6 inhibitors: parental HEK293 cells; shares compounds with TRPC6 inhibitor; parental HEK293 membrane potential dye fluorescence; maximal acetylcholine challenge after compound addition; signal change vs control, % at 10 µM; actives 31% (n = 920); AID 2779;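 active = membrane potential signal moving either way by over 3 SD of the maximum-effect control, in both duplicate plates, meaning non-specific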
HEK293 MPD ctr-1: counter-screen for TRPC6 inhibitors: effect in parental HEK293 cells. parental HEK293 membrane potential dye fluorescence. membrane potential signal change, % at 10 µM. AID 2780. actives 60% (n = 920). shares compounds with TRPC6 inhibitor;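 active = membrane potential signal shifting up or down by more than 3 SD of buffer-only wells, on both duplicate plates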
HEK293 MPD ctr-2: checks TRPC6 modulator effects in parental HEK293 cells | membrane potential signal change, % at 10 µM | shares compounds with TRPC6 inhibitor | membrane potential dye fluorescence | AID 488924 | actives 51% (n = 2,400);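 active = membrane potential signal moves up or down beyond 5 SD from buffer-only wells, on both duplicate plates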
HEK293 MPD ctr 2-2: second check of TRPC6 modulator effects in parental HEK293 cells; membrane potential dye fluorescence; after compound, maximal acetylcholine stimulation; inhibition, % at 10 µM; shares compounds with TRPC6 inhibitor; actives 14% (n = 2,400);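 active = membrane potential signal drops by more than 5 SD from the mean control signal, in both duplicate plates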;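 also: plate controls were acetylcholine ECmax control wells for no effect and buffer only wells for full effect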
TRPC4/MOR mod: tests whether TRPC6 modulators also affect mouse TRPC4; HEK293 TRPC4/mu-opioid, membrane potential fluorescence; percent change from control (negative = decrease, positive = increase), % at 10 µM; actives 69% (n = 2,400); shares compounds with TRPC6 inhibitor;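 active = membrane potential signal moved up or down beyond 5 SD of buffer control wells, in both duplicate plates, actives on both sides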;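 also: plate controls were assay buffer wells for no effect and DAMGO maximal-effect wells for full effect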
TRPC4 ctr inh 2: second check of whether TRPC6 modulators also affect mouse TRPC4; inhibition, % at 10 µM; actives 55% (n = 2,400); shares compounds with TRPC6 inhibitor; HEK293 TRPC4/mu-opioid, membrane potential dye fluorescence; stimulated with maximal-effect DAMGO; AID 488928;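 active = drop in membrane potential signal beyond 5 SD of the control wells in both duplicate plates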;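 also: TRPC4 counter screen for TRPC6 hits run under conditions tuned for TRPC6 not TRPC4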
TRPC6 block conf: confirmation of mouse TRPC6 inhibitors; inhibition, % at 10 µM; actives 43% (n = 3,300); HEK293-TRPC6, membrane potential dye, ACh-evoked depolarization; shares compounds with TRPC6 inhibitor;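 active = fluorescence ratio falls more than 5 SD below the full-stimulation control mean, in both duplicate runs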;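 also: integrated fluorescence ratio of peak minus minimum over baseline after agonist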
TRPC6 act conf: confirmation of mouse TRPC6 activators | shares compounds with TRPC6 inhibitor | HEK293-TRPC6 membrane potential dye fluorescence, FDSS | activation, % at 10 µM | actives 11% (n = 2,800);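 active = ratio signal rise beyond 5 SD above unstimulated control wells' mean, seen in both duplicate runs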;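 also: plate controls were buffer EC0 wells for no effect and acetylcholine ECmax response for full effect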
Starred values were filed as active, the others as inactive; i = inactive; x = no result given; + = active, no number.

SMILES	TRPC4 block	TRPC4 PAM	TRPC6 act	TRPC6 inhibitor	TRPC4 agonist	HEK293 MPD ctr-2	HEK293 MPD ctr 2-2	TRPC4/MOR mod	TRPC4 ctr inh 2	TRPC6 block conf	TRPC6 act conf	others
O=C(CN1C(=O)NC2(CCCC2)C1=O)OCCOc1ccc(Cl)cc1Cl	i	i	i	i	i	x	x	x	x	x	x
Cc1ccc(CNC(=O)c2nnn(CC(=O)Nc3cccc(C)c3C)c2N)cc1	i	i	i	i	i	x	x	x	x	x	x
Cc1cc(N2CCN(c3ccccc3)CC2)nc2ccccc12	i	i	i	i	i	x	x	x	x	x	x
COCc1cc(CN2CCCC(C(=O)c3cccc(C(F)(F)F)c3)C2)ccc1OC (stereo not drawn)	i	i	i	i	i	x	x	x	x	x	x
Clc1nc(Nc2ccc(N3CCOCC3)cc2)c2ccccc2n1	i	i	i	i	i	x	x	x	x	x	x
C(=N\n1cnnc1)/c1ccc2ncccc2c1	i	i	i	-7.74*	i	-280.0%*	i	-37.0%*	50.5%*	i	i
Cc1c(OCC(=O)N(C)C)ccc2c3c(c(=O)oc12)CCCCC3	i	i	i	-10.6*	i	x	x	x	x	i	i	TRPC4 sel inh 2=i;TRPC4 spec=i;HEK293 MPD ctr 2-1=i;HEK293 MPD ctr-1=-0.2%*
CCn1c2ccccc2c2nnc(SCCN3CCCCC3)nc21	i	i	i	i	i	x	x	x	x	x	x
CCOC(=O)C1CCCN(C(=O)c2ccc(C)c([N+](=O)[O-])c2)C1 (stereo not drawn)	i	i	i	-5.78*	i	i	64.0%*	i	i	54.5%*	i
CCOC(=O)CN(c1ccccn1)S(=O)(=O)c1ccc(OC)cc1	i	i	i	i	i	x	x	x	x	x	x
CC1C/C(=C/c2cccn2C)C(=O)/C(=C/c2cccn2C)C1 (stereo not drawn)	i	i	78.9*	i	i	+	i	440.5%*	i	i	311.0%*
CC(NC(=S)NNS(=O)(=O)c1cccc([N+](=O)[O-])c1)c1ccccc1 (stereo not drawn)	i	i	i	i	i	x	x	x	x	x	x
COc1ccc(OC)c2c(C)cc(N3CCCN(C)CC3)nc12	i	i	i	-10.6*	i	-246.5%*	74.5%*	-40.0%*	69.0%*	67.5%*	i
COc1ccc(OC)c(CCNC(=O)CCc2nnc3ccc(N4CCOCC4)nn23)c1	i	i	i	i	i	x	x	x	x	x	x
O=C(C[n+]1ccc(C(=O)NCc2ccccc2)cc1)c1ccc(Cl)cc1	i	i	i	i	i	x	x	x	x	x	x
Cc1ccc(N=Nc2c(=O)[nH]n3c(C)cc(C)nc23)cc1	i	14*	i	-6.13*	i	-133.5%*	i	-14.0%*	i	41.0%*	i
N#CCC(=O)Nc1ccc(C(=O)Nc2cccnc2)cc1	i	i	i	i	i	x	x	x	x	x	x
Cc1cc(C)n2nc(C(=O)Nc3ccc(S(=O)(=O)N(C)C)cc3)nc2n1	i	i	i	-5.98*	i	-247.0%*	i	-41.0%*	36.0%*	i	i
O=C(Nc1ccc(Oc2ccc(NC(=O)Nc3ccccc3Cl)cc2)cc1)Nc1ccccc1Cl	i	i	i	i	i	x	x	x	x	x	x
NC1=NC(=Nc2ccc(Br)cc2)c2ccccc21	i	i	i	-5.02*	i	i	i	-17.0%*	40.0%*	i	i
Cc1ccc2[nH]c(=O)c(CN(CCCN3CCOCC3)C(=O)Nc3ccc(Cl)cc3)cc2c1	i	i	i	i	i	x	x	x	x	x	x
CCOc1ccc(NC(=S)NCc2ccc3[nH]c(C)cc3c2)cc1	i	i	i	-8.05*	i	x	x	x	x	i	i	TRPC4 sel inh 2=i;TRPC4 spec=-9.5%*;HEK293 MPD ctr 2-1=i;HEK293 MPD ctr-1=-150.0%*
O=C(c1ccc(S(=O)(=O)N2CCCC2)cc1)N1CCN(S(=O)(=O)c2cccc(F)c2)CC1	i	i	i	i	i	x	x	x	x	x	x
O=C(c1cccc(F)c1)N1CCN(c2cccc(Cl)c2)CC1	i	i	i	-16.1*	i	x	x	x	x	59.3%*	i	TRPC4 sel inh 2=i;TRPC4 spec=5.7%*;HEK293 MPD ctr 2-1=i;HEK293 MPD ctr-1=2.7%*
OCCOCCn1c(-c2ccccc2)nc(=S)c2c1CCCC2	i	i	i	-7.69*	i	-321.5%*	86.0%*	-51.5%*	53.0%*	60.5%*	i
SMILES	TRPC4 block	TRPC4 PAM	TRPC6 act	TRPC6 inhibitor	TRPC4 agonist	HEK293 MPD ctr-2	HEK293 MPD ctr 2-2	TRPC4/MOR mod	TRPC4 ctr inh 2	TRPC6 block conf	TRPC6 act conf	others
CCC(NC(=O)Cc1c(C)c2c(cc(C)c3c(C)c(C)oc32)oc1=O)C(=O)O (stereo not drawn)	i	i	i	i	i	x	x	x	x	x	x
Cc1ccccc1-n1nc(C(=O)c2cccs2)cc(-c2nc3ccccc3[nH]2)c1=N	i	i	i	-11.3*	i	x	x	x	x	i	i	TRPC4 sel inh 2=66.0%*;TRPC4 spec=-9.6%*;HEK293 MPD ctr 2-1=i;HEK293 MPD ctr-1=i
COCCNC(=O)CN(Cc1ccccc1)S(=O)(=O)c1ccc2nc(C)sc2c1	i	i	i	i	i	x	x	x	x	x	x
COc1cc(OC)cc(C(=O)N2CCN(c3ccc(N4CCOCC4)nn3)CC2)c1	i	i	i	i	i	x	x	x	x	x	x
CCOC(=O)N1CCN(C(=O)CN(c2cc(Cl)ccc2OC)S(=O)(=O)c2ccccc2)CC1	i	i	i	-7.89*	i	x	x	x	x	i	i	TRPC4 sel inh 2=i;TRPC4 spec=7.5%*;HEK293 MPD ctr 2-1=i;HEK293 MPD ctr-1=3.1%*
COc1ccc(-c2oc3ccc(-c4cc(OC)c(OC)c(OC)c4)cc3c2C#Cc2ccsc2)cc1	i	i	i	i	i	x	x	x	x	x	x
O=C(N/N=C/C1C(c2ccccc2)C1(Cl)Cl)c1cccc(Cl)c1 (stereo not drawn)	i	i	i	i	i	x	x	x	x	x	x
Cc1nnc(-c2ccc(Cl)cc2)nc1NCCN(C)C	i	i	i	-5.02*	i	i	i	i	i	i	i
